pIC50: −log10 of the molar value. Calls of active or inactive are those of the source. The calls are words filed in the database; no cut-off is given here.
Key:
[1] = biological target: T1, C-X-C chemokine receptor type 6 (Homo sapiens, UniProt O00574); experiment: Antagonist activity at Prolink-tagged human CXCR6 receptor assessed as inhibition of CXCL16-induced beta-arrestin recruitment by DiscoveRx cell based assay
Target sequence in this assay (O00574 whole entry): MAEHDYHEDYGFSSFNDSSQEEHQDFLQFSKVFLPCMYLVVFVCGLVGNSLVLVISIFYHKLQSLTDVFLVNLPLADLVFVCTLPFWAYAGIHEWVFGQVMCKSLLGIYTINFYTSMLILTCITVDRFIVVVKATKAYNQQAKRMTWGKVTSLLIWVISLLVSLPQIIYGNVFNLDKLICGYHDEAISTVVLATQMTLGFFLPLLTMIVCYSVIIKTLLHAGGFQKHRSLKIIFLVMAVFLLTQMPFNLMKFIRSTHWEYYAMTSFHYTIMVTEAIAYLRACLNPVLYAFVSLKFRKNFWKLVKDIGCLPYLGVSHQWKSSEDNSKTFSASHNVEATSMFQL

[2] = biological target: T1, C-X-C chemokine receptor type 6; experiment: Antagonist activity at Prolink-tagged human CXCR6 receptor assessed as inhibition of forskolin-induced cAMP accumulation by DiscoveRx cell based assay; type: functional
Procedure, shortened: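 Lance Ultra TR-FRET cAMP assay in CXCR6 β-arrestin cells, 500 cells/well in OptiMEM/2% FBS, grown overnight. Compound added, then forskolin (2.5 mM stock) in HBSS/HEPES/BSA/RO-20-1724 with or without 20 nM CXCL16, 30 min at room temperature. Eu-cAMP tracer and ULight anti-cAMP antibody added, read after 30 min. Curve fit with Hill slope 1; ≥2 independent runs.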
Target sequence in this assay (O00574 whole entry): as above

[3] = biological target: T1, C-X-C chemokine receptor type 6; experiment: Antagonist activity at Prolink-tagged human CXCR6 receptor assessed as inhibition of CXCL16-induced beta-arrestin recruitment by DiscoveRx cell based assay relative to control; design: concentration or dose not given beside the values
Procedure, shortened: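 CXCR6 β-arrestin cells in assay media without G418/hygromycin, 800 cells/well, grown overnight at 37 °C; compounds added acoustically (DMSO ≤0.3%), then 20 nM CXCL16 (final) for 90 min at 37 °C. PathHunter luminescence read. Normalized between CXCL16-alone and no-ligand wells; four-parameter fit with Hill slope fixed at 1; at least two runs on different days, averaged pIC50 ± SD.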
Target sequence in this assay (O00574 whole entry, looked up): as the sequence (O00574 whole entry) above

[4] = biological target: T1, C-X-C chemokine receptor type 6; experiment: Antagonist activity at Prolink-tagged human CXCR6 receptor assessed as inhibition of forskolin-induced cAMP accumulation by DiscoveRx cell based assay relative to control; type: functional; design: concentration or dose not given beside the values
Procedure, shortened: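 CXCR6 β-arrestin cells in OptiMEM with 2% FBS, 500 cells/well, grown overnight; compounds added, then forskolin with 20 nM CXCL16 (stock concentrations) in HBSS/HEPES/BSA with RO-20-1724, 30 min at room temperature. cAMP read by LANCE Ultra TR-FRET after a further 30 min. Hill slope fixed at 1; at least two runs on different days, averaged pIC50 ± SD.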
Target sequence in this assay (O00574 whole entry, looked up): as the sequence (O00574 whole entry) above

COc1cc(C(=O)N[C@@H]2C[C@H]3CCC[C@@H](C2)N3CC(=O)Nc2ccc(Cl)cc2)cc(OC)c1OC
pIC50 [1]: 5.82 | pIC50 [2]: 4.85 | inhibition ([3]; concentration not given here): 101% | inhibition ([4]; concentration not given here): 93%

COc1cccc(CN2[C@@H]3CCC[C@H]2C[C@H](NC(=O)c2cc(OC)c(OC)c(OC)c2)C3)c1
pIC50 [1]: < 4.30 | pIC50 [2]: < 4.30 | inhibition [3]: inactive | inhibition [4]: inactive

COc1cc(C(=O)N[C@@H]2C[C@H]3CCC[C@@H](C2)N3Cc2nc3c(C)cccc3s2)cc(OC)c1OC
pIC50 [1]: 6.60 | pIC50 [2]: 5.32 | inhibition ([3]; concentration not given here): 100% | inhibition ([4]; concentration not given here): 86%

COc1cc(C(=O)N[C@@H]2C[C@H]3CCC[C@@H](C2)N3CC(=O)Nc2cc(C)ccc2C)cc(OC)c1OC
pIC50 [1]: 6.21 | pIC50 [2]: 4.78 | inhibition ([3]; concentration not given here): 105% | inhibition ([4]; concentration not given here): 108%

COc1cc(C(=O)N[C@@H]2C[C@H]3CCC[C@@H](C2)N3Cc2nc3c(F)cccc3s2)cc(OC)c1OC
pIC50 [1]: 6.96 | pIC50 [2]: 5.72 | inhibition ([3]; concentration not given here): 103% | inhibition ([4]; concentration not given here): 105%

COc1cc(C(=O)N[C@@H]2C[C@H]3CCC[C@@H](C2)N3CCc2nc3ccccc3s2)cc(OC)c1OC
pIC50 [1]: < 4.30 | pIC50 [2]: < 4.30 | inhibition [3]: inactive | inhibition [4]: inactive

COc1cc(C(=O)N[C@@H]2C[C@H]3CCC[C@@H](C2)N3Cc2nc3c(Br)cccc3s2)cc(OC)c1OC
pIC50 [1]: 7.10 | pIC50 [2]: 6.00 | inhibition ([3]; concentration not given here): 102% | inhibition ([4]; concentration not given here): 91%

COc1cc(C(=O)N[C@@H]2C[C@H]3CCC[C@@H](C2)N3Cc2nc3cc(Cl)ccc3s2)cc(OC)c1OC
pIC50 [1]: 6.77 | pIC50 [2]: 5.49 | inhibition ([3]; concentration not given here): 100% | inhibition ([4]; concentration not given here): 90%

COc1cc(C(=O)N[C@@H]2C[C@H]3CCC[C@@H](C2)N3Cc2cc3ccccc3[nH]2)cc(OC)c1OC
pIC50 [1]: 4.63 | pIC50 [2]: < 4.30 | inhibition ([3]; concentration not given here): 64% | inhibition [4]: inactive

COc1ccc(C(=O)N[C@@H]2C[C@H]3CCC[C@@H](C2)N3CC(=O)Nc2ccc(Cl)cc2)cc1
pIC50 [1]: < 4.40 | pIC50 [2]: 5.23 | inhibition [3]: inactive | inhibition ([4]; concentration not given here): 94%

COc1cc(C(=O)N[C@@H]2C[C@H]3CCC[C@@H](C2)N3Cc2nc3ccccc3s2)cc(OC)c1OC
pIC50 [1]: 6.52 | pIC50 [2]: 5.10 | inhibition ([3]; concentration not given here): 101% | inhibition ([4]; concentration not given here): 85%

COc1cc(C(=O)N[C@@H]2C[C@H]3CCC[C@@H](C2)N3CC(=O)Nc2ccc(Cl)c(Cl)c2)cc(OC)c1OC
pIC50 [1]: 6.46 | pIC50 [2]: 5.74 | inhibition ([3]; concentration not given here): 103% | inhibition ([4]; concentration not given here): 101%

O=C(CN1[C@@H]2CCC[C@H]1C[C@H](NC(=O)c1ccc3c(c1)OCO3)C2)Nc1ccc(Cl)cc1
pIC50 [1]: < 4.40 | pIC50 [2]: 5.28 | inhibition [3]: inactive | inhibition ([4]; concentration not given here): 84%

COc1cc(C(=O)N[C@@H]2C[C@H]3CCC[C@@H](C2)N3Cc2ccccc2Cl)cc(OC)c1OC
pIC50 [1]: 5.17 | pIC50 [2]: 4.94 | inhibition ([3]; concentration not given here): 99% | inhibition ([4]; concentration not given here): 101%

COc1cc(C(=O)N[C@@H]2C[C@H]3CCC[C@@H](C2)N3Cc2nc3ccc(Cl)cc3s2)cc(OC)c1OC
pIC50 [1]: 6.57 | pIC50 [2]: 4.85 | inhibition ([3]; concentration not given here): 103% | inhibition ([4]; concentration not given here): 83%

COc1cc(C(=O)N[C@@H]2C[C@H]3CCC[C@@H](C2)N3CC(=O)Nc2cc(Cl)ccc2Cl)cc(OC)c1OC
pIC50 [1]: 6.89 | pIC50 [2]: 6.15 | inhibition ([3]; concentration not given here): 99% | inhibition ([4]; concentration not given here): 101%

COc1cc(C(=O)N[C@@H]2C[C@H]3CC[C@@H](C2)N3CC(=O)Nc2ccccc2)cc(OC)c1OC
pIC50 [2]: < 4.40 | inhibition ([3]; concentration not given here): 63% | inhibition [4]: inactive

CCOC(=O)c1ccccc1NC(=O)CN1[C@@H]2CCC[C@H]1C[C@H](NC(=O)c1cc(OC)c(OC)c(OC)c1)C2
pIC50 [1]: 5.80 | pIC50 [2]: 5.16 | inhibition ([3]; concentration not given here): 79% | inhibition ([4]; concentration not given here): 96%

COc1cc(C(=O)N[C@@H]2C[C@H]3CCC[C@@H](C2)N3CC(=O)Nc2ccccc2C#N)cc(OC)c1OC
pIC50 [1]: 6.03 | pIC50 [2]: 5.15 | inhibition ([3]; concentration not given here): 91% | inhibition ([4]; concentration not given here): 105%

COc1cc(C(=O)N[C@@H]2C[C@H]3CCC[C@@H](C2)N3CC(=O)Nc2ccccc2Br)cc(OC)c1OC
pIC50 [1]: 6.80 | pIC50 [2]: 6.05 | inhibition ([3]; concentration not given here): 105% | inhibition ([4]; concentration not given here): 104%

COc1cc(C(=O)N[C@@H]2C[C@H]3CCC[C@@H](C2)N3CC(=O)Nc2cccc(Cl)c2)cc(OC)c1OC
pIC50 [1]: 6.39 | pIC50 [2]: 5.37 | inhibition ([3]; concentration not given here): 105% | inhibition ([4]; concentration not given here): 97%

COc1cc(C(=O)N[C@@H]2C[C@H]3CCC[C@@H](C2)N3CC(=O)Nc2ccccc2)cc(OC)c1OC
pIC50 [1]: 5.24 | pIC50 [2]: 4.51 | inhibition ([3]; concentration not given here): 65% | inhibition ([4]; concentration not given here): 86%

COc1ccccc1NC(=O)CN1[C@@H]2CCC[C@H]1C[C@H](NC(=O)c1cc(OC)c(OC)c(OC)c1)C2
pIC50 [1]: 5.68 | pIC50 [2]: 4.83 | inhibition ([3]; concentration not given here): 102% | inhibition ([4]; concentration not given here): 100%

COc1cc(C(=O)N[C@@H]2C[C@H]3CCC[C@@H](C2)N3Cc2nc3c(OC)cccc3s2)cc(OC)c1OC
pIC50 [1]: 5.51 | pIC50 [2]: < 4.30 | inhibition ([3]; concentration not given here): 86% | inhibition [4]: inactive

COc1cc(C(=O)N[C@@H]2C[C@H]3CCC[C@@H](C2)N3CC(=O)Nc2ccc(C)cc2)cc(OC)c1OC
pIC50 [1]: 5.02 | pIC50 [2]: < 4.40 | inhibition ([3]; concentration not given here): 100% | inhibition [4]: inactive

COc1cccc(NC(=O)CN2[C@@H]3CCC[C@H]2C[C@H](NC(=O)c2cc(OC)c(OC)c(OC)c2)C3)c1
pIC50 [1]: 5.24 | pIC50 [2]: 4.29 | inhibition ([3]; concentration not given here): 96% | inhibition ([4]; concentration not given here): 93%

COc1cc(C(=O)N[C@@H]2C[C@H]3CCC[C@@H](C2)N3CC(=O)Nc2ccc(Cl)cc2Cl)cc(OC)c1OC
pIC50 [1]: 6.80 | pIC50 [2]: 6.05 | inhibition ([3]; concentration not given here): 105% | inhibition ([4]; concentration not given here): 105%

COc1cc(C(=O)N[C@@H]2C[C@H]3CCC[C@@H](C2)N3CC(=O)Nc2c(Cl)cccc2Cl)cc(OC)c1OC
pIC50 [1]: 4.42 | pIC50 [2]: < 4.40 | inhibition ([3]; concentration not given here): 57% | inhibition [4]: inactive

COc1cc(C(=O)N[C@@H]2C[C@H]3CCC[C@@H](C2)N3Cc2nc3cccc(Cl)c3s2)cc(OC)c1OC
pIC50 [1]: 6.59 | pIC50 [2]: 5.05 | inhibition ([3]; concentration not given here): 102% | inhibition ([4]; concentration not given here): 93%

COc1cc(C(=O)N[C@@H]2C[C@H]3CCC[C@@H](C2)N3CC(=O)Nc2c(C)cccc2C)cc(OC)c1OC
pIC50 [1]: < 4.40 | pIC50 [2]: < 4.40 | inhibition [3]: inactive | inhibition [4]: inactive

COc1cc(C(=O)N[C@@H]2C[C@H]3CCC[C@@H](C2)N3Cc2ccc3ccccc3n2)cc(OC)c1OC
pIC50 [1]: 5.17 | pIC50 [2]: 4.39 | inhibition ([3]; concentration not given here): 88% | inhibition ([4]; concentration not given here): 88%

COc1cc(C(=O)N[C@@H]2C[C@H]3CCC[C@@H](C2)N3CC(=O)Nc2cccc(C)c2)cc(OC)c1OC
pIC50 [1]: 5.74 | pIC50 [2]: 4.75 | inhibition ([3]; concentration not given here): 102% | inhibition ([4]; concentration not given here): 92%

COc1cc(C(=O)N[C@@H]2C[C@H]3CCC[C@@H](C2)N3Cc2c[nH]c3ccccc23)cc(OC)c1OC
pIC50 [1]: < 4.30 | pIC50 [2]: < 4.30 | inhibition [3]: inactive | inhibition [4]: inactive

COc1cccc(C(=O)N[C@@H]2C[C@H]3CCC[C@@H](C2)N3CC(=O)Nc2ccc(Cl)cc2)c1
pIC50 [1]: < 4.40 | pIC50 [2]: 4.84 | inhibition [3]: inactive | inhibition ([4]; concentration not given here): 87%

COc1cc(C(=O)N[C@@H]2C[C@H]3CCC[C@@H](C2)N3Cc2ccc(Cl)cc2)cc(OC)c1OC
pIC50 [1]: 4.63 | pIC50 [2]: 4.41 | inhibition ([3]; concentration not given here): 90% | inhibition ([4]; concentration not given here): 58%

COc1cc(C(=O)N[C@@H]2C[C@H]3CCC[C@@H](C2)N3CC(=O)Nc2ccccc2C)cc(OC)c1OC
pIC50 [1]: 6.10 | pIC50 [2]: 5.03 | inhibition ([3]; concentration not given here): 104% | inhibition ([4]; concentration not given here): 101%

COc1cc(C(=O)N[C@@H]2C[C@H]3CCC[C@@H](C2)N3CC(=O)Nc2ccccc2F)cc(OC)c1OC
pIC50 [1]: 6.21 | pIC50 [2]: 5.19 | inhibition ([3]; concentration not given here): 103% | inhibition ([4]; concentration not given here): 99%

COc1cc(C(=O)N[C@@H]2C[C@H]3CCC[C@@H](C2)N3Cc2ccc3ccccc3c2)cc(OC)c1OC
pIC50 [1]: 5.47 | pIC50 [2]: 4.33 | inhibition ([3]; concentration not given here): 94% | inhibition ([4]; concentration not given here): 30%

COc1ccc(C(=O)N[C@@H]2C[C@H]3CCC[C@@H](C2)N3CC(=O)Nc2ccc(Cl)cc2)cc1OC
pIC50 [1]: < 4.40 | pIC50 [2]: < 4.40 | inhibition [3]: inactive | inhibition [4]: inactive

COc1cc(C(=O)N[C@@H]2C[C@H]3CCC[C@@H](C2)N3CC(=O)Nc2cccc(Cl)c2Cl)cc(OC)c1OC
pIC50 [1]: 6.80 to 6.92 | pIC50 [2]: 4.59 to 6.39 | inhibition ([3]; concentration not given here): 96 to 102% | inhibition ([4]; concentration not given here): 39 to 78%

Reference: ChEMBL document CHEMBL4610036, “Discovery of small molecule antagonists of chemokine receptor CXCR6 that arrest tumor growth in SK-HEP-1 mouse xenografts as a model of hepatocellular carcinoma” (Bioorg Med Chem Lett, 2020)
